ChEMBL document CHEMBL3286113, “New potent antibacterial oxazolidinone (MRX-I) with an improved class safety profile” (J Med Chem, 2014)
Converted amounts (≈) assume the structure as drawn.

Experiments:
[1] = tested on: Staphylococcus aureus; assay: Antibacterial activity against methicillin-resistant Staphylococcus aureus SAU1009; type: functional
Method in brief: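 MIC against MRSA strain SAU1009.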

[2] = target: T1, Amine oxidase [flavin-containing] A (Homo sapiens, UniProt P21397); assay: Inhibition of human recombinant MAO-A expressed in yeast after 1 hr by luciferin-based luminescence assay
T1 sequence (P21397 whole entry): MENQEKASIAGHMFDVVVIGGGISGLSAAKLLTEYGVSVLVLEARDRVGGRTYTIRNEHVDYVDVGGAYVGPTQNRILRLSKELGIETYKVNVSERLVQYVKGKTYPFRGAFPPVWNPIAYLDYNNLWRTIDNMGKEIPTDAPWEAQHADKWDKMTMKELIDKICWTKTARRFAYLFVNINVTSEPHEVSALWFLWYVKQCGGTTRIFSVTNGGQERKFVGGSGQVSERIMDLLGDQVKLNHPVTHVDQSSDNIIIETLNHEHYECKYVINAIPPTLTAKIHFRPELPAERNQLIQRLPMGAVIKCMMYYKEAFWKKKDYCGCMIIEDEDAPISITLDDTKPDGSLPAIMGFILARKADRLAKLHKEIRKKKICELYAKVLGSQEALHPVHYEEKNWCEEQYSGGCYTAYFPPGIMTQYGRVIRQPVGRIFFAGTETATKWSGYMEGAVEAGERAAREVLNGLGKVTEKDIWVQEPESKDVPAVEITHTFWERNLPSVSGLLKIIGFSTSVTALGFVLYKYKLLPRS

[3] = tested on: Staphylococcus aureus; assay: Antibacterial activity against Staphylococcus aureus in po dosed mouse septicemia model; type: functional
[4] = tested on: Staphylococcus aureus; assay: Antibacterial activity against Staphylococcus aureus by agar dilution method; type: functional
Method in brief: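 MIC determined by agar dilution across S. aureus/MRSA isolates; MIC90 is the concentration inhibiting 90% of strains tested.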

MIC90 [4] [µg/mL] | SMILES | MIC [1] [µg/mL] | IC50 [2] [µM] | ED50 [3] [mg/kg]
– | COC(=O)NC[C@H]1CN(c2cc(F)c(N3C=CC(=O)CC3)c(F)c2F)C(=O)O1 | 2 (≈ 5.01 µM) | 61.1 | 6.3
– | O=C1C=CN(c2c(F)cc(N3C[C@H](Cn4ccnn4)OC3=O)c(F)c2F)CC1 | 1 (≈ 2.54 µM) | > 254 | 10
– | O=C1C=CN(c2ccc(N3C[C@H](COc4ccon4)OC3=O)c(F)c2F)CC1 | 4 (≈ 10.2 µM) | – | > 20
4 (≈ 10.7 µM) | CC(=O)NC[C@H]1CN(c2cc(F)c(N3CCOCC3)c(F)c2F)C(=O)O1 | – | – | –
